Assays:
Cavia porcellus = assay: Cardiotoxicity in telemetered guinea pig assessed as changes in QTc interval at 30 to 100 mg/kg; type: toxicity, organism-based; settings: in vivo
How it was run: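 Telemetered guinea pigs were exposed at 30 and 100 mg/kg. Electrocardiographic PR, QRS and QT/QTc intervals were monitored for changes related to the test article, and exposure was referenced to total Cmax.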

hERG (KCNH2) [1] = target: T1, hERG (KCNH2) (Homo sapiens, UniProt Q12809); assay: Inhibition of human ERG at 1.5 mg/ml by binding assay relative to control; parameters: dose or concentration left out as unconfirmed
[2] = Mean residence time in Sprague-Dawley rat at 3 mg/kg, iv; type: ADME, organism-based; settings: in vivo
How it was run: (§1)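 Intravenous dosing in male CD1 mice (10 mg/kg, n = 30), Sprague–Dawley rats (3 mg/kg, n = 3), beagle dogs (3 mg/kg, n = 3) and cynomolgus monkeys (1 mg/kg, n = 3). Vehicle was aqueous 20% hydroxypropyl-β-cyclodextrin. Mean residence time and steady-state volume of distribution were taken from plasma concentration–time profiles as mean parameters.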

[3] = target: T2, Mitogen-activated protein kinase; ERK1/ERK2 (Homo sapiens) (UniProt P27361+P28482); assay: Inhibition of ERK1/2 in human A2058 cells assessed as reduction in RSK phosphorylation after 24 hrs by Western blot analysis; type: cell-based
How it was run: (§2)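 A2058 melanoma cells were treated across a compound dose range. pERK1/2 and pRSK levels were detected by Western blot analysis.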

[4] = target: T2, Mitogen-activated protein kinase; ERK1/ERK2 (Homo sapiens); assay: Inhibition of ERK1/2 phosphorylation in human A2058 cells at 30 nM after 24 hrs by Western blot analysis relative to control; type: cell-based; how it was run: as §2
Cytochrome P450 2C8 = target: T3, Cytochrome P450 2C8 (Homo sapiens, UniProt P10632); assay: Inhibition of CYP2C8 (unknown origin) co-incubated with substrate; type: ADME
T3 sequence (P10632 whole entry): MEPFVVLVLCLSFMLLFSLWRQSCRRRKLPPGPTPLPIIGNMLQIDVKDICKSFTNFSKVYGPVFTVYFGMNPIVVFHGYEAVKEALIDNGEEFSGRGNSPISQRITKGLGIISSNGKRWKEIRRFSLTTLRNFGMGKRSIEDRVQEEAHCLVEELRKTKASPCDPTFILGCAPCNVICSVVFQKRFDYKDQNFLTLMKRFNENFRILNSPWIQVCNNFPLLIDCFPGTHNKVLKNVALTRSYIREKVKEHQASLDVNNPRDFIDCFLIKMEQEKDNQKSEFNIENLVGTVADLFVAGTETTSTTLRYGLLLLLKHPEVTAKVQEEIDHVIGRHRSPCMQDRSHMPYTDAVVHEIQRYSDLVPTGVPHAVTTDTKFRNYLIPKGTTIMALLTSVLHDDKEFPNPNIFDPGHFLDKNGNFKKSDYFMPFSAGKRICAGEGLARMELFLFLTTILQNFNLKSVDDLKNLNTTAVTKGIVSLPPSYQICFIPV

[5] = Tmax in monkey at 10 mg/kg, po; settings: cynomolgus monkey, in vivo
Cytochrome P450 1A2 = target: T4, Cytochrome P450 1A2 (Homo sapiens, UniProt P05177); assay: Inhibition of CYP1A2 (unknown origin) preincubated followed by substrate addition; type: ADME
T4 sequence (P05177 whole entry): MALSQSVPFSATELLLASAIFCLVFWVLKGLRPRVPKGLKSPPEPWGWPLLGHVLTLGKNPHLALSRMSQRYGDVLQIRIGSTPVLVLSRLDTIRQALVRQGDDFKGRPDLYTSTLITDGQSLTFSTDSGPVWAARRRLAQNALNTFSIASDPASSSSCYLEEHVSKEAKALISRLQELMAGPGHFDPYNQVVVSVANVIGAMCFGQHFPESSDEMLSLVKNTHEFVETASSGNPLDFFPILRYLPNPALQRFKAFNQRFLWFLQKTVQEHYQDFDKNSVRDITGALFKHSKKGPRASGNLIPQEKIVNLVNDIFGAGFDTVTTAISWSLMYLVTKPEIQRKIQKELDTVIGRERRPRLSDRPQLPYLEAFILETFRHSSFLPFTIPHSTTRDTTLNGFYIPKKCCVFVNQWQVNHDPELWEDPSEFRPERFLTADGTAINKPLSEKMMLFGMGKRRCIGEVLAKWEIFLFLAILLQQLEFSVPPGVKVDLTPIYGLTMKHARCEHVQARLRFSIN

COLO 205 [6] = assay: Antitumor activity against human COLO205 cells xenografted in nude mouse assessed as tumor growth inhibition at 40 mg/kg, po bid measured after 28 days relative to control; type: functional; settings: COLO 205, po, 672 h, read-out: TGI
How it was run: (§3)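 Female nude mice carrying Colo-205 human colon tumor xenografts were randomized to oral dosing twice daily at 20, 40 or 60 mg/kg, or to vehicle. After 28 days of treatment, tumor growth inhibition or tumor regression was assessed relative to vehicle control, with P-value testing.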

[7] = Protein binding in Sprague-Dawley rat plasma at 10 uM; type: ADME, cell-free; settings: read-out: PPB
[8] = Half life in Beagle dog at 3 mg/kg, iv; type: ADME, organism-based, Canis lupus familiaris; settings: in vivo
How it was run: (§4)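 The compound was given intravenously as an aqueous solution in 20% hydroxypropyl-β-cyclodextrin. Animals were male CD1 mice (10 mg/kg, n = 30), Sprague–Dawley rats (3 mg/kg, n = 3), beagle dogs (3 mg/kg, n = 3) and cynomolgus monkeys (1 mg/kg, n = 3). Plasma concentration–time data gave mean AUC(0–∞), half-life, mean residence time, clearance and Vd,ss.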

HT-29 = assay: Antiproliferative activity against human HT-29 cells harboring BRAF V600E/D mutant measured after 4 days; type: functional, cell-based; settings: HT-29, 96 h
[9] = Volume of distribution at steady state in monkey at 1 mg/kg, iv; settings: cynomolgus monkey, in vivo, read-out: Vdss
COLO 205 [10] = assay: Antitumor activity against human COLO205 cells xenografted in nude mouse assessed as tumor growth inhibition at 20 mg/kg, po bid measured after 28 days relative to control; type: functional; settings: COLO 205, po, 672 h, read-out: TGI; how it was run: as §3
[11] = Clearance in Sprague-Dawley rat at 3 mg/kg, iv; type: ADME, organism-based; settings: in vivo; how it was run: as §4
[12] = Tmax in Sprague-Dawley rat at 10 mg/kg, po; type: ADME, organism-based; settings: in vivo
How it was run: (§5)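 Oral dosing in male CD1 mice (30 mg/kg, n = 27), Sprague–Dawley rats (10 mg/kg, n = 3), beagle dogs (30 mg/kg, n = 3) and cynomolgus monkeys (10 mg/kg, n = 3). Mean Tmax was read from plasma concentration–time data. Bioavailability was derived from oral AUC(0–∞) compared with intravenous AUC.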

hERG (KCNH2) [13] = target: T1, hERG (KCNH2); assay: Inhibition of human ERG at 10 uM by IonWork assay relative to control
[14] = Mean residence time in CD1 mouse at 10 mg/kg, iv; type: ADME, organism-based; settings: in vivo; how it was run: as §1
[15] = Mean residence time in monkey at 1 mg/kg, iv; settings: cynomolgus monkey, in vivo
[16] = Tmax in CD1 mouse at 30 mg/kg, po; type: ADME, organism-based; settings: in vivo; how it was run: as §5
[17] = Volume of distribution at steady state in Beagle dog at 3 mg/kg, iv; type: ADME, organism-based, Canis lupus familiaris; settings: in vivo, read-out: Vdss; how it was run: as §1
[18] = Protein binding in mouse plasma at 10 uM; type: ADME, cell-free; settings: read-out: PPB
[19] = Volume of distribution at steady state in Sprague-Dawley rat at 3 mg/kg, iv; type: ADME, organism-based; settings: in vivo, read-out: Vdss; how it was run: as §1
[20] = Apparent permeability across apical to basolateral side in human Caco2 cells; type: ADME, cell-based; settings: Caco-2, read-out: permeability

T1 sequence (Q12809 whole entry): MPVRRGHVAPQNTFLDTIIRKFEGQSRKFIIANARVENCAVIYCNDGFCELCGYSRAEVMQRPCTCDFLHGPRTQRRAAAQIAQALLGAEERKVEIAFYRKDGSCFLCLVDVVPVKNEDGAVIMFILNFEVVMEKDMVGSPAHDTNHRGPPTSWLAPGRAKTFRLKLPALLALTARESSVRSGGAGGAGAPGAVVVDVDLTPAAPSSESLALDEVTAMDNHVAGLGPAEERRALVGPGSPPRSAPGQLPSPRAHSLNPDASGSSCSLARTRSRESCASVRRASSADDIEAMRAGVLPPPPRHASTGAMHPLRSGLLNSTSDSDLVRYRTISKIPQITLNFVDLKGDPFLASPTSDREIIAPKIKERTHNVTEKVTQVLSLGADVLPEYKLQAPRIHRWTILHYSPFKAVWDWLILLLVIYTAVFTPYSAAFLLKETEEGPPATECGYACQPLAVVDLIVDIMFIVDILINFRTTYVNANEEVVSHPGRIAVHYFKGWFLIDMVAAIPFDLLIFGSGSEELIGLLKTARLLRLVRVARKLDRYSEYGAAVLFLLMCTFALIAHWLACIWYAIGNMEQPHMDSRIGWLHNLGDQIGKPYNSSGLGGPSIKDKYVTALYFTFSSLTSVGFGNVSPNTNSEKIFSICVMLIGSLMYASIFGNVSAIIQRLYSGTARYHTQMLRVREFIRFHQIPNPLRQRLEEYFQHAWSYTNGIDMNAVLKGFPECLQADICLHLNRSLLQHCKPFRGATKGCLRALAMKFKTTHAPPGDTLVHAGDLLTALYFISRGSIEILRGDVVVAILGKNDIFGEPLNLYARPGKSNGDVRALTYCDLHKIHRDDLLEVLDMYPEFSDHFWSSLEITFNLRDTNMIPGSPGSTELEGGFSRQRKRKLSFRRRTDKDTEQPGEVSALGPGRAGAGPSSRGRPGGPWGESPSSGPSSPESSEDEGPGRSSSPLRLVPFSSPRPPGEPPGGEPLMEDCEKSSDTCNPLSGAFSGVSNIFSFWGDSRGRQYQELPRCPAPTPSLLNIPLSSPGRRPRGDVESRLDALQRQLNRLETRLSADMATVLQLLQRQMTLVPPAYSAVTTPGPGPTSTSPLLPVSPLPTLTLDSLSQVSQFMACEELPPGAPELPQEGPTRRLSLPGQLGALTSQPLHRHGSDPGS
T2 sequence (P27361 whole entry, looked up): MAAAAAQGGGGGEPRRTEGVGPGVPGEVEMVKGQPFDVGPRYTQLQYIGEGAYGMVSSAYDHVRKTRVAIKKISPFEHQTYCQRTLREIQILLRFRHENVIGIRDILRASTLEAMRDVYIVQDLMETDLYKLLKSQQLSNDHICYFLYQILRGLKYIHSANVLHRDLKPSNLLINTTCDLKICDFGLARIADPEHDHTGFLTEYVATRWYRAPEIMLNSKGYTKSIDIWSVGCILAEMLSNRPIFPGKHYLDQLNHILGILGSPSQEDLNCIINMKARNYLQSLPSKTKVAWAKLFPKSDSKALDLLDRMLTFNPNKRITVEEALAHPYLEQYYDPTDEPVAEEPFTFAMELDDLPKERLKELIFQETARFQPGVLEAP
T2 sequence (P28482 whole entry, looked up): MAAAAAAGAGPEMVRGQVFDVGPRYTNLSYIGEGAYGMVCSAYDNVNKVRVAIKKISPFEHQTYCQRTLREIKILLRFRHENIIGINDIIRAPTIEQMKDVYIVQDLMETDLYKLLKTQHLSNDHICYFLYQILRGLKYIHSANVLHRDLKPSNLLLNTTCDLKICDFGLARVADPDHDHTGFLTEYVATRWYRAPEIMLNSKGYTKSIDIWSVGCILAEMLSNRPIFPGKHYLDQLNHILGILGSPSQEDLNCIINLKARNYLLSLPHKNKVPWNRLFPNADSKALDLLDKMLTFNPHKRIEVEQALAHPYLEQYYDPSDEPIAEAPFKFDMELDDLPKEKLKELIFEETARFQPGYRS

CS[C@@]1(C(=O)Nc2ccc3[nH]nc(-c4ccc(OC(C)C)nc4)c3c2)CCN(CC(=O)N2CC=C(c3ccc(-c4ncn(C)n4)cc3)CC2)C1 [MK-8353]
Activity (Cavia porcellus): Non-Toxic | inhibition (hERG (KCNH2) [1]): -3.5% | MRT [2]: 2.3 h | inhibition [3]: Dose-dependent effect | inhibition [4]: 100% | IC50 (Cytochrome P450 2C8): > 5000 nM | Tmax [5]: 1.4 h | inhibition (INH) (Cytochrome P450 1A2): Not Active | inhibition in vivo at 40 mg/kg (COLO 205 [6]): 88% | fraction unbound at 10 µM [7]: < 0.01 | half-life [8]: 2.8 h | IC50 (HT-29): 51 nM | Vd [9]: 2 L/kg | inhibition in vivo at 20 mg/kg (COLO 205 [10]): 37% | clearance [11]: 1 mL/min/kg | Tmax [12]: 1.7 h | inhibition at 10 µM (hERG (KCNH2) [13]): -0.2% | MRT [14]: 1.5 h | MRT [15]: 1.9 h | Tmax [16]: 1 h | Vd [17]: 0.9 L/kg | fraction unbound at 10 µM [18]: < 0.01 | Vd [19]: 0.1 L/kg | Papp A→B [20]: 13.4 ×10⁻⁶ cm/s

— ChEMBL document CHEMBL4196128 (ACS Med Chem Lett, 2018)
